According to ChEMBL document CHEMBL3779876, “Synthesis and biological evaluation of novel 2,3-dihydrochromeno[3,4-d]imidazol-4(1H)-one derivatives as potent anticancer cell proliferation and migration agents” (Eur J Med Chem, 2016):
Calls of active or inactive are those of the source. The calls are words filed in the database; no cut-off is given here.

Assays:
SW-620 [1] = assay: Induction of apoptosis in human SW620 cells assessed as early apoptotic cells at 5 uM after 24 hrs by Annexin V-FITC/propidium iodide staining based flow cytometry (reference value: 2.81%); format: functional
[2] = Cell cycle arrest in human SW620 cells assessed as accumulation at G0/G1 phase after 24 hrs by propidium iodide staining based flow cytometry; format: functional; details: SW-620
[3] = Growth inhibition of human HCT116 cells assessed as cell viability after 72 hrs by MTT assay; format: functional, cell-based; details: HCT-116, 72 h
In short: (§1)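 Cells were grown in DMEM or RPMI with 10% FBS and 1% penicillin/streptomycin at 37 °C, 5% CO2. They were seeded at 2000–3000 cells, rested 24 h, then exposed to a range of concentrations for 72 h. MTT (5 mg/mL stock) was added for 2–4 h at 37 °C and formazan dissolved in DMSO. A570 was read and IC50 calculated; triplicate wells, three separate experiments.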

[4] = Cell cycle arrest in human SW620 cells assessed as accumulation at G2/M phase at 0.3125 uM after 24 hrs by propidium iodide staining based flow cytometry (reference value: 22.88%); format: functional; details: SW-620
A549 = assay: Growth inhibition of human A549 cells assessed as cell viability after 72 hrs by MTT assay; format: functional, cell-based; details: A549, 72 h; in short: as §1
SW-620 [5] = assay: Induction of apoptosis in human SW620 cells assessed as late apoptotic cells at 0.625 uM after 24 hrs by Annexin V-FITC/propidium iodide staining based flow cytometry (reference value: 1.02%); format: functional
SW-620 [6] = assay: Induction of apoptosis in human SW620 cells assessed as early apoptotic cells at 2.5 uM after 24 hrs by Annexin V-FITC/propidium iodide staining based flow cytometry (reference value: 2.81%); format: functional
[7] = Cell cycle arrest in human SW620 cells assessed as accumulation at G2/M phase at 1.25 uM after 24 hrs by propidium iodide staining based flow cytometry (reference value: 22.88%); format: functional; details: SW-620
[8] = Growth inhibition of human LO2 cells assessed as cell viability after 72 hrs by MTT assay; format: cell-based; details: L02, 72 h; in short: as §1
HCT-116 [9] = assay: Inhibition of colony formation in human HCT116 cells at 0.3125 to 2.5 uM after 20 days by crystal violet staining based microscopic analysis; format: functional, cell-based
In short: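 HCT116 cells were plated at 500 per well, left overnight at 37 °C, then treated with fresh compound-containing medium. Colonies were washed with cold PBS, fixed in 4% paraformaldehyde and stained with 0.5% crystal violet for 15 min. Colonies over 50 cells were counted by microscope and expressed as % of control; three independent experiments.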

SW-620 [10] = assay: Induction of apoptosis in human SW620 cells assessed as late apoptotic cells at 2.5 uM after 24 hrs by Annexin V-FITC/propidium iodide staining based flow cytometry (reference value: 1.02%); format: functional
[11] = Cell cycle arrest in human SW620 cells assessed as accumulation at S phase at 5 uM after 24 hrs by propidium iodide staining based flow cytometry (reference value: 38.65%); format: functional; details: SW-620
[12] = Antitumor activity against human HCT116 cells xenografted in Balb/c athymic nude mouse assessed as tumor growth inhibition at 80 mg/kg, ip once in 2 days for 24 days measured every 2 days during compound treatment relative to control; format: functional; details: HCT-116, ip, read-out: TGI
In short: (§2)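 Female BALB/c athymic nude mice, 7 weeks old, received 1×10^7 HCT116 cells s.c. in the right flank. After one week, at about 100 mm³ mean tumour volume, mice were randomised to three groups of 8. Groups got vehicle, 40 or 80 mg/kg i.p. once every two days for 24 days. Tumour size and body weight were measured every two days. Volume = L×W²×0.5; inhibition was taken from mean volume change versus vehicle.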

[13] = Growth inhibition of human PC3 cells assessed as cell viability after 72 hrs by MTT assay; format: functional, cell-based; details: PC-3, 72 h; in short: as §1
SW-620 [14] = assay: Induction of apoptosis in human SW620 cells assessed as late apoptotic cells at 1.25 uM after 24 hrs by Annexin V-FITC/propidium iodide staining based flow cytometry (reference value: 1.02%); format: functional
[15] = Cell cycle arrest in human SW620 cells assessed as accumulation at G0/G1 phase at 2.5 uM after 24 hrs by propidium iodide staining based flow cytometry (reference value: 38.47%); format: functional; details: SW-620
SW-620 [16] = assay: Induction of apoptosis in human SW620 cells assessed as late apoptotic cells at 5 uM after 24 hrs by Annexin V-FITC/propidium iodide staining based flow cytometry (reference value: 1.02%); format: functional
[17] = Growth inhibition of human SW620 cells assessed as cell viability after 72 hrs by MTT assay; format: functional, cell-based; details: SW-620, 72 h; in short: as §1
[18] = Cell cycle arrest in human SW620 cells assessed as accumulation at G2/M phase at 0.625 uM after 24 hrs by propidium iodide staining based flow cytometry (reference value: 22.88%); format: functional; details: SW-620
Mus musculus = assay: Toxicity in Balb/c athymic nude mouse xenografted with human HCT116 cells assessed as body weight loss at 40 to 80 mg/kg, ip once in 2 days for 24 days measured every 2 days during compound treatment; format: organism-based, HCT-116; details: in vivo; in short: as §2
[19] = Growth inhibition of human U87MG cells assessed as cell viability after 72 hrs by MTT assay; format: functional, cell-based, U-87MG ATCC; details: U-87 MG; in short: as §1
[20] = Cell cycle arrest in human SW620 cells assessed as accumulation at S phase at 2.5 uM after 24 hrs by propidium iodide staining based flow cytometry (reference value: 38.65%); format: functional; details: SW-620
MCF7 [21] = assay: Inhibition of cell migration in human MCF7 cells at 5 uM after 24 hrs by wound healing assay; format: functional, cell-based
In short: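 MCF-7 monolayers at 80–90% confluence were scratched with a sterile pipette tip. Fresh medium with 10% FBS and compound was added. Wounds were photographed at 0, 12 and 24 h at 37 °C.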

[22] = Cell cycle arrest in human SW620 cells assessed as accumulation at S phase at 0.625 uM after 24 hrs by propidium iodide staining based flow cytometry (reference value: 38.65%); format: functional; details: SW-620
[23] = Cell cycle arrest in human SW620 cells assessed as accumulation at G0/G1 phase at 5 uM after 24 hrs by propidium iodide staining based flow cytometry (reference value: 38.47%); format: functional; details: SW-620
[24] = Cell cycle arrest in human SW620 cells assessed as accumulation at G2/M phase at 2.5 uM after 24 hrs by propidium iodide staining based flow cytometry (reference value: 22.88%); format: functional; details: SW-620
[25] = Cell cycle arrest in human SW620 cells assessed as accumulation at G0/G1 phase at 0.625 uM after 24 hrs by propidium iodide staining based flow cytometry (reference value: 38.47%); format: functional; details: SW-620
SW-620 [26] = assay: Induction of apoptosis in human SW620 cells after 24 hrs by Annexin V-FITC/propidium iodide staining based flow cytometry; format: functional, cell-based
CT26 = assay: Growth inhibition of mouse CT26 cells assessed as cell viability after 72 hrs by MTT assay; format: functional, cell-based; details: CT26, 72 h; in short: as §1
[27] = Cell cycle arrest in human SW620 cells assessed as accumulation at G2/M phase at 5 uM after 24 hrs by propidium iodide staining based flow cytometry (reference value: 22.88%); format: functional; details: SW-620
SW-620 [28] = assay: Induction of apoptosis in human SW620 cells assessed as late apoptotic cells at 0.3125 uM after 24 hrs by Annexin V-FITC/propidium iodide staining based flow cytometry (reference value: 1.02%); format: functional
SW-620 [29] = assay: Induction of apoptosis in human SW620 cells assessed as early apoptotic cells at 1.25 uM after 24 hrs by Annexin V-FITC/propidium iodide staining based flow cytometry (reference value: 2.81%); format: functional
[30] = Cell cycle arrest in human SW620 cells assessed as accumulation at S phase at 0.3125 uM after 24 hrs by propidium iodide staining based flow cytometry (reference value: 38.65%); format: functional; details: SW-620
HCT-116 [31] = assay: Antitumor activity against human HCT116 cells xenografted in ip dosed Balb/c athymic nude mouse assessed as tumor growth inhibition administered once in 2 days for 24 days measured every 2 days during compound treatment; format: functional, organism-based; in short: as §2
[32] = Cell cycle arrest in human SW620 cells assessed as accumulation at G0/G1 phase at 1.25 uM after 24 hrs by propidium iodide staining based flow cytometry (reference value: 38.47%); format: functional; details: SW-620
MCF7 [33] = assay: Growth inhibition of human MCF7 cells assessed as cell viability after 72 hrs by MTT assay; format: functional, cell-based; details: MCF7, 72 h; in short: as §1
[34] = Cell cycle arrest in human SW620 cells assessed as accumulation at G0/G1 phase at 0.3125 uM after 24 hrs by propidium iodide staining based flow cytometry (reference value: 38.47%); format: functional; details: SW-620
SW-620 [35] = assay: Induction of apoptosis in human SW620 cells assessed as early apoptotic cells at 0.3125 uM after 24 hrs by Annexin V-FITC/propidium iodide staining based flow cytometry (reference value: 2.81%); format: functional
[36] = Cell cycle arrest in human SW620 cells assessed as accumulation at S phase at 1.25 uM after 24 hrs by propidium iodide staining based flow cytometry (reference value: 38.65%); format: functional; details: SW-620
SW-620 [37] = assay: Induction of apoptosis in human SW620 cells assessed as early apoptotic cells at 0.625 uM after 24 hrs by Annexin V-FITC/propidium iodide staining based flow cytometry (reference value: 2.81%); format: functional

**Q.** What does the source list for CN1c2c(c3cc(-c4cnc5ccccc5c4)ccc3oc2=O)N(c2ccc(C(C)(C)C#N)cc2)C1(C)OC(C)(C)C (stereo not given)?
**A.** Activity (SW-620 [1]): 31.33%; Activity [2]: Dose-dependent effect; IC50 [3]: 1.4 µM; Activity [4]: 26%; IC50 (A549): 9.5 µM; Activity (SW-620 [5]): 9.09%; Activity (SW-620 [6]): 16.78%; Activity [7]: 20.5%; IC50 [8]: 37 µM; inhibition (HCT-116 [9]): Active; Activity (SW-620 [10]): 9.44%; Activity [11]: 30.3%; inhibition in vivo at 80 mg/kg [12]: 53%; IC50 [13]: 18 µM; Activity (SW-620 [14]): 8.43%; Activity [15]: 47.5%; Activity (SW-620 [16]): 11.57%; IC50 [17]: 3.55 µM; Activity [18]: 22.8%; Activity (Mus musculus): Non-toxic; IC50 [19]: > 31 µM; Activity [20]: 37.2%; inhibition (MCF7 [21]): Active; Activity [22]: 36.9%; Activity [23]: 60%; Activity [24]: 15.3%; Activity [25]: 40.3%; Activity (SW-620 [26]): Dose-dependent effect; IC50 (CT26): 3.5 µM; Activity [27]: 9.68%; Activity (SW-620 [28]): 8.96%; Activity (SW-620 [29]): 16.76%; Activity [30]: 35.2%; TGI (HCT-116 [31]): Dose-dependent effect; Activity [32]: 43%; IC50 (MCF7 [33]): 1.7 µM; Activity [34]: 38.8%; Activity (SW-620 [35]): 6.75%; Activity [36]: 36.6%; Activity (SW-620 [37]): 8.59%
